One series relates to HepG2. Description: Cytotoxicity against human HepG2 cells incubated for 48 hrs by MTT assay. The class given is functional, cell-based. The conditions noted are these: HepG2, 48 h. Summed up:
(§1)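 Cells were grown in RPMI-1640 with 10% heat-inactivated FCS at 37 °C under 5% CO₂, seeded at 5 × 10³ per well and left 24 h. Compounds in DMSO were diluted in medium to 0.5% final DMSO; controls received 0.5% DMSO. Exposure was 24–72 h, followed by MTT for 4 h, formazan dissolved in DMSO, and A570. Six wells per sample; IC₅₀ taken at 50% inhibition; ≥3 repeats.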

Series [1] has as its system BGC-823. Kind of series: Cytotoxicity against human BGC823 cells by MTT assay. The series is classed as functional, cell-based. In outline:
as §1

Series [2] can be described thus: Cytotoxicity against human GES-1 cells incubated for 48 hrs by MTT assay. The series is classed as cell-based. To be noted: GES1, 48 h. Summed up: as §1
Another series relates to HT-29. Kind of series: Cytotoxicity against human HT-29 cells incubated for 48 hrs by MTT assay. The class given is functional, cell-based. To be noted: HT-29, 48 h. In outline:
as §1

Series [3] relates to Mus musculus. Kind of series: Toxicity in human BGC823 cells xenografted nude mouse assessed as body weight changes at 8 mg/kg, iv treated 4 times on day 1, 4, 7 and 10 post tumor implant (reference value: 20.54 +/- 1.45 grams). The class given is organism-based, BGC-823. To be noted: in vivo. Details: dose 8 mg/kg, route intravenous.
Series [4] deals with BGC-823. Description: Antitumor activity against human BGC823 cells xenografted in nude mouse assessed as reduction in tumor volume at 8 mg/kg, iv dosed 5 times. The class given is functional. Details: scale not given: the % may be the effect or the level left. Summed up:
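Male nude mice (5 weeks, 18–22 g) inoculated subcutaneously with 1 × 10⁷ BGC-823 cells. At about 200 mm³ tumours, animals were randomised into four groups of eight. Each received 0.2 mL iv by tail vein; controls got 0.9% saline. Tumour volume was measured daily as 0.5 × length × width²; tumours were weighed at the end. Values are mean ± SD, n = 8.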

In series [5] the test system is Mus musculus. Description: Toxicity in human BGC823 cells xenografted nude mouse assessed as body weight changes at 8 mg/kg, iv treated 5 times on day 1, 4, 7, 10 and day 13 post tumor implant (reference value: 20.21 +/- 1.83 grams). The series is classed as organism-based, BGC-823. Details: dose 8 mg/kg, route intravenous. The conditions noted are these: in vivo.

For series [6], the system named is Mus musculus. Description: Toxicity in human BGC823 cells xenografted nude mouse assessed as body weight changes at 8 mg/kg, iv treated […] on day 1, 4, 7, 10, 13 and day 16 post tumor implant (reference value: 20.12 +/- 1.52 grams). The conditions noted are these: in vivo. The series is classed as organism-based, BGC-823. Details: dose 8 mg/kg, route intravenous.

Series [7] deals with Mus musculus. Description: Toxicity in human BGC823 cells xenografted nude mouse assessed as body weight changes at 8 mg/kg, iv treated 3 times on day 1, day 4 and day 7 post tumor implant (reference value: 20.79 +/- 1.29 grams). The class given is organism-based, BGC-823. Details: dose 8 mg/kg, route intravenous. The conditions noted are these: in vivo.
The test system of series [8] is Mus musculus. Description: Toxicity in human BGC823 cells xenografted nude mouse assessed as body weight changes at 8 mg/kg, iv treated 2 times on day 1 and day 4 post tumor implant (reference value: 20.58 +/- 1.35 grams). The series is classed as organism-based, BGC-823. To be noted: in vivo. Details: dose 8 mg/kg, route intravenous.
For series [9], the system named is Mus musculus. Description: Toxicity in human BGC823 cells xenografted nude mouse assessed as body weight changes at 8 mg/kg, iv treated on day 1 post tumor implant (reference value: 19.69 +/- 1.21 grams). The class given is organism-based, BGC-823. Details: dose 8 mg/kg, route intravenous. The conditions noted are these: in vivo.

Each structure is given as a SMILES string.

Data on five molecules can be found in ChEMBL document CHEMBL2150886, “Synthesis of [3β-acetoxy-urs-12-en-28-oyl]-1-monoglyceride and investigation on its anti tumor effects against BGC-823” (Bioorg Med Chem, 2011).

As for `C[C@H]1[C@H](C)CC[C@]2(C(=O)OCC(O)CO)CC[C@]3(C)C(=CC[C@@H]4[C@@]5(C)CC[C@H](O)C(C)(C)[C@@H]5CC[C@]43C)[C@H]12` (some centres undefined), the results for the IC50 (in the series with HepG2; in the series on BGC-823 [1]; in series [2]) were 44.2 µM, 20.5 µM and 154 µM, respectively.
In the case of `CC(=O)O[C@H]1CC[C@]2(C)[C@H]3CC=C4[C@@H]5[C@@H](C)[C@H](C)CC[C@]5(C(=O)O)CC[C@@]4(C)[C@]3(C)CC[C@H]2C1(C)C` [O-ACETYLURSOLIC ACID], the IC50 was 37.7 µM with HepG2, 23.9 µM in the series on HT-29, 19.4 µM in the series with BGC-823 [1] and 92.9 µM in series [2].
On to `CC(=O)O[C@H]1CC[C@]2(C)[C@H]3CC=C4[C@@H]5[C@@H](C)[C@H](C)CC[C@]5(C(=O)OCCO)CC[C@@]4(C)[C@]3(C)CC[C@H]2C1(C)C`, for which the IC50 in the series on HepG2 was 29.8 µM; with HT-29 it was 23.6 µM; in the series with BGC-823 [1] it was 17.2 µM; in series [2] it was 137 µM.
Turning to `C[C@H]1[C@H](C)CC[C@]2(C(=O)O)CC[C@]3(C)C(=CC[C@@H]4[C@@]5(C)CC[C@H](O)C(C)(C)[C@@H]5CC[C@]43C)[C@H]12` [URSOLIC ACID], the IC50 came out at 26.3 µM in the series with HT-29, 23 µM in the series with BGC-823 [1] and 93.8 µM in [2].
With `CC(=O)O[C@H]1C(=O)[C@@]2(C)[C@H]([C@H](OC(=O)c3ccccc3)[C@]3(O)C[C@H](OC(=O)[C@H](O)[C@@H](NC(=O)c4ccccc4)c4ccccc4)C(C)=C1C3(C)C)[C@]1(OC(C)=O)CO[C@@H]1C[C@@H]2O` [PACLITAXEL], the Activity in the series on Mus musculus [3] is reported as 20.13 g; in the series with BGC-823 [4], 15.2%; in the series on Mus musculus [5], 20.17 g; in the series with Mus musculus [6] it was 20.25 g; in the series on Mus musculus [7], 19.7 g; with Mus musculus [8], 19.72 g. Further, the Activity with Mus musculus [9] is given as 18.76 g. Further, the IC50 was less than 10 µM with HT-29, 33.1 µM with BGC-823 [1] and 106 µM in series [2].
